{"source": "ChEMBL document CHEMBL1649120", "about": "“Differential effects of inhibiting chitin and 1,3-{beta}-D-glucan synthesis in ras and calcineurin mutants of Aspergillus fumigatus” (2009)", "key": {"Aspergillus fumigatus [1]": {"system": "Aspergillus fumigatus", "test": "Antifungal activity against Aspergillus fumigatus H237 assessed as abnormal hyphal growth by CLSI method", "assay_type": "functional", "conditions": "read-out: MEC", "summary_of_the_method": "(§1)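 MEC by CLSI broth microdilution in RPMI 1640. Conidia were incubated with or without drug for 48 h at 37°C, in triplicate.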"}, "Aspergillus fumigatus [2]": {"system": "Aspergillus fumigatus", "test": "Antifungal activity against crzA deficient Aspergillus fumigatus Af293 assessed as decrease in 1, 3-beta-D-glucan cell wall content at 1 ug/ml by aniline blue assay", "assay_type": "functional, organism-based", "summary_of_the_method": "(§2)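 10⁶ conidia/ml were grown in RPMI 1640 with or without drug for 48 h at 37°C, 250 rpm. Hyphae were washed in 0.1 M NaOH and lyophilized. 5 mg was taken into 1 M NaOH, sonicated and heated at 52°C for 30 min. Aniline blue mix (pH 9.5) was added for 30 min at 52°C. Fluorescence was read at ex 405/em 460 nm against a curdlan standard curve. Results are % change in RFU/mg versus untreated wild type, from five independent experiments.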"}, "Aspergillus fumigatus [3]": {"system": "Aspergillus fumigatus", "test": "Antifungal activity against rasA deficient Aspergillus fumigatus H237 assessed as decrease in 1, 3-beta-D-glucan cell wall content at 1 ug/ml by aniline blue assay", "assay_type": "functional, organism-based", "summary_of_the_method": "as §2"}, "Candida albicans": {"system": "Candida albicans", "test": "Antifungal activity against Candida albicans SC5314 assessed as decrease in chitin cell wall content at 4 ug/ml after 48 hrs", "assay_type": "functional, organism-based"}, "Aspergillus fumigatus [4]": {"system": "Aspergillus fumigatus", "test": "Antifungal activity against crzA deficient Aspergillus fumigatus Af293 assessed as increase in chitin cell wall content at 1 to 16 ug/ml after 48 hrs", "assay_type": "functional, organism-based", "summary_of_the_method": "(§3)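 Nikkomycin Z dose series from 0 to 16 μg/ml, added to cultures of 10⁶ conidia/ml in RPMI 1640 for 48 h at 37°C, 250 rpm. Chitin was assayed on 5 mg of lyophilized mycelium by KOH hydrolysis at 130°C, then MBTH colorimetry at A650 against a glucosamine standard. Output is glucosamine equivalents (μg/ml), from biological triplicate.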"}, "Aspergillus fumigatus [5]": {"system": "Aspergillus fumigatus", "test": "Antifungal activity against Aspergillus fumigatus H237 assessed as FICI in combination with caspofungin"}, "Aspergillus fumigatus [6]": {"system": "Aspergillus fumigatus", "test": "Antifungal activity against Aspergillus fumigatus H237 expressing dominant-active rasA assessed as increase in chitin cell wall content at 16 ug/ml after 48 hrs", "assay_type": "functional, organism-based", "summary_of_the_method": "as §3"}, "Aspergillus fumigatus [7]": {"system": "Aspergillus fumigatus", "test": "Antifungal activity against crzA deficient Aspergillus fumigatus Af293 assessed as FICI in combination with caspofungin"}, "Aspergillus fumigatus [8]": {"system": "Aspergillus fumigatus", "test": "Antifungal activity against Aspergillus fumigatus H237 expressing dominant-active rasA assessed as decrease in 1, 3-beta-D-glucan cell wall content at 1 ug/ml after 48 hrs by aniline blue assay", "assay_type": "functional, organism-based", "summary_of_the_method": "as §2"}, "Aspergillus fumigatus [9]": {"system": "Aspergillus fumigatus", "test": "Antifungal activity against rasA deficient Aspergillus fumigatus H237 assessed as increase in chitin cell wall content at 1 to 16 ug/ml after 48 hrs", "assay_type": "functional, organism-based", "summary_of_the_method": "as §3"}, "Aspergillus fumigatus [10]": {"system": "Aspergillus fumigatus", "test": "Antifungal activity against Aspergillus fumigatus H237 expressing dominant-active rasA gene assessed as abnormal hyphal growth by CLSI method", "assay_type": "functional", "conditions": "read-out: MEC", "summary_of_the_method": "as §1"}, "Aspergillus fumigatus [11]": {"system": "Aspergillus fumigatus", "test": "Antifungal activity against cnaA deficient Aspergillus fumigatus Af293 assessed as decrease in 1, 3-beta-D-glucan cell wall content at 1 ug/ml by aniline blue assay", "assay_type": "functional, organism-based", "summary_of_the_method": "as §2"}, "Aspergillus fumigatus [12]": {"system": "Aspergillus fumigatus", "test": "Antifungal activity against Aspergillus fumigatus Af293 assessed as FICI in combination with caspofungin"}, "Aspergillus fumigatus [13]": {"system": "Aspergillus fumigatus", "test": "Antifungal activity against crzA deficient Aspergillus fumigatus Af293 assessed as increase in chitin cell wall content at 16 ug/ml after 48 hrs", "assay_type": "functional, organism-based", "summary_of_the_method": "as §3"}, "Aspergillus fumigatus [14]": {"system": "Aspergillus fumigatus", "test": "Antifungal activity against rasA deficient Aspergillus fumigatus H237 assessed as abnormal hyphal growth by CLSI method", "assay_type": "functional", "conditions": "read-out: MEC", "summary_of_the_method": "as §1"}, "Aspergillus fumigatus [15]": {"system": "Aspergillus fumigatus", "test": "Antifungal activity against Aspergillus fumigatus Af293 expressing cnaA gene assessed as FICI in combination with caspofungin"}, "Aspergillus fumigatus [16]": {"system": "Aspergillus fumigatus", "test": "Antifungal activity against Aspergillus fumigatus H237 assessed as decrease in 1, 3-beta-D-glucan cell wall content at 1 ug/ml after 48 hrs by aniline blue assay", "assay_type": "functional, organism-based", "summary_of_the_method": "as §2"}, "Aspergillus fumigatus [17]": {"system": "Aspergillus fumigatus", "test": "Antifungal activity against Aspergillus fumigatus H237 expressing dominant-active rasA gene assessed as FICI in combination with caspofungin"}, "Aspergillus fumigatus [18]": {"system": "Aspergillus fumigatus", "test": "Antifungal activity against rasA deficient Aspergillus fumigatus H237 assessed as FICI in combination with caspofungin"}, "Aspergillus fumigatus [19]": {"system": "Aspergillus fumigatus", "test": "Antifungal activity against Aspergillus fumigatus H237 expressing dominant-active rasA assessed as increase in chitin cell wall content at 1 to 16 ug/ml after 48 hrs", "assay_type": "functional, organism-based", "summary_of_the_method": "as §3"}, "Aspergillus fumigatus [20]": {"system": "Aspergillus fumigatus", "test": "Antifungal activity against crzA deficient Aspergillus fumigatus Af293 assessed as abnormal hyphal growth by CLSI method", "assay_type": "functional", "conditions": "read-out: MEC", "summary_of_the_method": "as §1"}, "Aspergillus fumigatus [21]": {"system": "Aspergillus fumigatus", "test": "Antifungal activity against Aspergillus fumigatus Af293 expressing crzA gene assessed as abnormal hyphal growth by CLSI method", "assay_type": "functional", "conditions": "read-out: MEC", "summary_of_the_method": "as §1"}, "Aspergillus fumigatus [22]": {"system": "Aspergillus fumigatus", "test": "Antifungal activity against cnaA deficient Aspergillus fumigatus Af293 assessed as increase in chitin cell wall content at 16 ug/ml after 48 hrs", "assay_type": "functional, organism-based", "summary_of_the_method": "as §3"}, "Aspergillus fumigatus [23]": {"system": "Aspergillus fumigatus", "test": "Antifungal activity against cnaA deficient Aspergillus fumigatus Af293 assessed as abnormal hyphal growth by CLSI method", "assay_type": "functional", "conditions": "read-out: MEC", "summary_of_the_method": "as §1"}, "Aspergillus fumigatus [24]": {"system": "Aspergillus fumigatus", "test": "Antifungal activity against cnaA deficient Aspergillus fumigatus Af293 assessed as increase in chitin cell wall content at 1 to 16 ug/ml after 48 hrs", "assay_type": "functional, organism-based", "summary_of_the_method": "as §3"}, "Aspergillus fumigatus [25]": {"system": "Aspergillus fumigatus", "test": "Antifungal activity against Aspergillus fumigatus H237 expressing rasA gene assessed as FICI in combination with caspofungin"}, "Aspergillus fumigatus [26]": {"system": "Aspergillus fumigatus", "test": "Antifungal activity against cnaA deficient Aspergillus fumigatus Af293 assessed as FICI in combination with caspofungin"}, "Aspergillus fumigatus [27]": {"system": "Aspergillus fumigatus", "test": "Antifungal activity against Aspergillus fumigatus H237 expressing rasA gene assessed as abnormal hyphal growth by CLSI method", "assay_type": "functional", "conditions": "read-out: MEC", "summary_of_the_method": "as §1"}, "Aspergillus fumigatus [28]": {"system": "Aspergillus fumigatus", "test": "Antifungal activity against rasA deficient Aspergillus fumigatus H237 assessed as increase in chitin cell wall content at 16 ug/ml after 48 hrs", "assay_type": "functional, organism-based", "summary_of_the_method": "as §3"}, "Aspergillus fumigatus [29]": {"system": "Aspergillus fumigatus", "test": "Antifungal activity against Aspergillus fumigatus Af293 assessed as decrease in 1, 3-beta-D-glucan cell wall content at 1 ug/ml after 48 hrs by aniline blue assay", "assay_type": "functional, organism-based", "summary_of_the_method": "as §2"}, "Aspergillus fumigatus [30]": {"system": "Aspergillus fumigatus", "test": "Antifungal activity against Aspergillus fumigatus Af293 assessed as abnormal hyphal growth by CLSI method", "assay_type": "functional", "conditions": "read-out: MEC", "summary_of_the_method": "as §1"}, "Aspergillus fumigatus [31]": {"system": "Aspergillus fumigatus", "test": "Antifungal activity against Aspergillus fumigatus Af293 expressing cnaA gene assessed as abnormal hyphal growth by CLSI method", "assay_type": "functional", "conditions": "read-out: MEC", "summary_of_the_method": "as §1"}, "Aspergillus fumigatus [32]": {"system": "Aspergillus fumigatus", "test": "Antifungal activity against Aspergillus fumigatus Af293 expressing crzA gene assessed as FICI in combination with caspofungin"}}, "note": "The source made the active and inactive calls. No cut-off for these calls is given here.", "data": [{"smiles": "C[C@@H]([C@H](N)C(=O)N[C@H](C(=O)O)[C@H]1O[C@@H](n2ccc(=O)[nH]c2=O)[C@H](O)[C@@H]1O)[C@H](O)c1ccc(O)cn1", "note": "[NIKKOMYCIN]", "values": [{"measurement": "minimal effective concentration", "setting": "Aspergillus fumigatus [1]", "value": 4, "unit": "µg/mL"}, {"measurement": "Activity", "setting": "Aspergillus fumigatus [2]", "value": "inactive"}, {"measurement": "Activity", "setting": "Aspergillus fumigatus [3]", "value": "inactive"}, {"measurement": "Activity", "setting": "Candida albicans", "value": "Active"}, {"measurement": "Activity", "setting": "Aspergillus fumigatus [4]", "value": "inactive"}, {"measurement": "fractional inhibitory concentration index (FICI)", "setting": "Aspergillus fumigatus [5]", "value": 0.16}, {"measurement": "Activity", "setting": "Aspergillus fumigatus [6]", "value": "inactive"}, {"measurement": "fractional inhibitory concentration index (FICI)", "setting": "Aspergillus fumigatus [7]", "value": 0.13}, {"measurement": "Activity", "setting": "Aspergillus fumigatus [8]", "value": "inactive"}, {"measurement": "Activity", "setting": "Aspergillus fumigatus [9]", "value": "inactive"}, {"measurement": "minimal effective concentration", "setting": "Aspergillus fumigatus [10]", "value": 4, "unit": "µg/mL"}, {"measurement": "Activity", "setting": "Aspergillus fumigatus [11]", "value": "inactive"}, {"measurement": "fractional inhibitory concentration index (FICI)", "setting": "Aspergillus fumigatus [12]", "value": 0.09}, {"measurement": "Activity", "setting": "Aspergillus fumigatus [13]", "value": "inactive"}, {"measurement": "minimal effective concentration", "setting": "Aspergillus fumigatus [14]", "value": 0.5, "unit": "µg/mL"}, {"measurement": "fractional inhibitory concentration index (FICI)", "setting": "Aspergillus fumigatus [15]", "value": 0.09}, {"measurement": "Activity", "setting": "Aspergillus fumigatus [16]", "value": "Active"}, {"measurement": "fractional inhibitory concentration index (FICI)", "setting": "Aspergillus fumigatus [17]", "value": 0.5}, {"measurement": "fractional inhibitory concentration index (FICI)", "setting": "Aspergillus fumigatus [18]", "value": 0.03}, {"measurement": "Activity", "setting": "Aspergillus fumigatus [19]", "value": "inactive"}, {"measurement": "minimal effective concentration", "setting": "Aspergillus fumigatus [20]", "value": 0.5, "unit": "µg/mL"}, {"measurement": "minimal effective concentration", "setting": "Aspergillus fumigatus [21]", "value": 4, "unit": "µg/mL"}, {"measurement": "Activity", "setting": "Aspergillus fumigatus [22]", "value": "inactive"}, {"measurement": "minimal effective concentration", "setting": "Aspergillus fumigatus [23]", "value": 0.125, "unit": "µg/mL"}, {"measurement": "Activity", "setting": "Aspergillus fumigatus [24]", "value": "inactive"}, {"measurement": "fractional inhibitory concentration index (FICI)", "setting": "Aspergillus fumigatus [25]", "value": 0.09}, {"measurement": "fractional inhibitory concentration index (FICI)", "setting": "Aspergillus fumigatus [26]", "value": 0.19}, {"measurement": "minimal effective concentration", "setting": "Aspergillus fumigatus [27]", "value": 2, "unit": "µg/mL"}, {"measurement": "Activity", "setting": "Aspergillus fumigatus [28]", "value": "inactive"}, {"measurement": "Activity", "setting": "Aspergillus fumigatus [29]", "value": "Active"}, {"measurement": "minimal effective concentration", "setting": "Aspergillus fumigatus [30]", "value": 2, "unit": "µg/mL"}, {"measurement": "minimal effective concentration", "setting": "Aspergillus fumigatus [31]", "value": 2, "unit": "µg/mL"}, {"measurement": "fractional inhibitory concentration index (FICI)", "setting": "Aspergillus fumigatus [32]", "value": 0.16}]}]}
